Measurements published in ChEMBL document CHEMBL4513216, “Probing the Open Global Health Chemical Diversity Library for Multistage-Active Starting Points for Next-Generation Antimalarials” (ACS Infect Dis, 2020).

Experiment: Toxicity liver stage against HepG2, at 10uM
Type: cell-based
Set-up: test concentration 10 uM, cell line HepG2-A16-CD81EGFP
Settings: human, HepG2-A16-CD81EGFP cells; read-out: INHIBITION
How it was run: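 Uninfected HepG2-A16-CD81EGFP cells, 3 × 10^3 per well, 1536-well, plated on prespotted compound at 10 μM final, parasite-free screening media added to match infected plates; puromycin 10 μM positive, DMSO 0.5% negative; run in parallel with 48 h PbLuc assay at 37 °C, 5% CO2; viability by CellTiter-Glo luminescence, normalized to controls.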

In the case of `CC(C)(C)CC(=O)N[C@@H]1CO[C@H](CNC(=O)c2ccncc2)[C@H]1O`, the cytotoxicity at 10 µM was -3.81%.

Work on `CN(C)C(=O)c1cc(-c2ccccc2)[nH]n1` yielded a cytotoxicity at 10 µM of -4.5%.

Work on `CCOC(=O)[C@H]1[C@@H](O)C(=O)N(C)C12CCN(C(=O)CC(C)(C)C)CC2` yielded a cytotoxicity at 10 µM of -4.1%.

Compound `COCCn1ccc(=O)c(OCC(=O)Nc2ccc(OC)cc2)c1C` has a cytotoxicity at 10 µM of 0.955%.

`COCCCNC(=O)Cc1cc(-c2ccccc2)on1` showed a cytotoxicity at 10 µM of -7.39%.

Compound `Cc1ccc(Cl)cc1NC(=O)C1CSc2ncc(C)c(=O)n2C1` (stereo unspecified) has a cytotoxicity at 10 µM of 1.42%.

Work on `Cc1cccc(NC(=O)c2ccc(-n3cncn3)nn2)n1` yielded a cytotoxicity at 10 µM of -0.895%.

Compound `Cc1nc(COCc2nc3c(o2)CN(C(=O)c2ccoc2)C3)cs1` has a cytotoxicity at 10 µM of -1.95%.

For `Cc1cnc(N2C[C@@H]3[C@@H](C(=O)NCC(C)C)CCS(=O)(=O)[C@@H]3C2)nc1`, the cytotoxicity at 10 µM was -155%.

With `O=c1cc(CNS(=O)(=O)C2CC2)nc2n1CCCNC2` the cytotoxicity at 10 µM was 7.83%.

`CCS(=O)(=O)N1CCN(C(=O)NC(C)C)CC2(CC(=O)N(C)C2)C1` (stereo unspecified) showed a cytotoxicity at 10 µM of 6.62%.

Work on `Cc1ccc(N2CCc3sc(C(=O)N4CCOCC4)cc32)nn1` yielded a cytotoxicity at 10 µM of -0.142%.

With `COCC(=O)N1CCc2c(CNS(C)(=O)=O)n[nH]c2C1` the cytotoxicity at 10 µM was 4.32%.

In the case of `CC1CCN(S(=O)(=O)c2cccn(CC(=O)NC3CCCC3)c2=O)CC1`, the cytotoxicity at 10 µM was -14.6%.

With `CCC1=N[C@@]2(CC[C@@H]3CN(C(=O)Nc4ccc(F)cc4)C[C@@H]32)C(=O)N1` the cytotoxicity at 10 µM was -24%.

In the case of `CCn1cc(-c2cc(C(F)F)nc3sc(C(N)=O)c(N)c23)c(C)n1`, the cytotoxicity at 10 µM was 3.04%.

For `NCc1n[nH]c(-c2ccc(Br)cc2)n1`, the cytotoxicity at 10 µM was 19.7%.

Compound `CCn1cc(S(=O)(=O)N2CCCCCC2c2cc(C)on2)cn1` (stereo unspecified) has a cytotoxicity at 10 µM of 7.43%.

For `Cc1cncc(C2CCN(C(=O)c3ccc(-n4cccn4)nc3)CC2)n1`, the cytotoxicity at 10 µM was -0.701%.

`Cc1cc(O)nc(C2CN(CC3(O)CCOCC3)CCO2)n1` (stereo unspecified) gave a cytotoxicity at 10 µM of -18.3%.

Work on `CNc1cncc(C2CCCN2S(=O)(=O)c2ccccc2F)n1` (stereo unspecified) yielded a cytotoxicity at 10 µM of -15.1%.

For `CC(C)n1cnnc1SCCN(C)c1ccccc1`, the cytotoxicity at 10 µM was 2.96%.

In the case of `CC1(C)COCCN1C(=O)CCc1nc(-c2ccccn2)no1`, the cytotoxicity at 10 µM was -4.59%.

With `Cc1cc(C)n2c(CNCCNc3ccccc3)cnc2n1` the cytotoxicity at 10 µM was -144%.

For `COCCNS(=O)(=O)c1c(C)sc2ccccc12`, the cytotoxicity at 10 µM was 1.11%.

`CCOC(=O)C1(NCC(=O)Nc2cc(C)ccc2OC)CCCC1` gave a cytotoxicity at 10 µM of 6.9%.

With `CC(C)c1noc(CCNC(=O)NCC2Cc3ccccc3O2)n1` (stereo unspecified) the cytotoxicity at 10 µM was 7.4%.

Compound `COc1cc(CNC2CCCN(c3ncccn3)C2)cc2c1OCO2` (stereo unspecified) has a cytotoxicity at 10 µM of 6.26%.

For `CCc1noc(C(C)N(C)Cc2ccc(OC)c(OC)c2)n1` (stereo unspecified), the cytotoxicity at 10 µM was -7.13%.

`CCCC(=O)N1CCC(Nc2ncc(Br)cn2)CC1` gave a cytotoxicity at 10 µM of -8.69%.

Compound `O=C(Nc1cccnc1-n1cncn1)N(C1CCCC1)C1CC1` has a cytotoxicity at 10 µM of -10.9%.

With `O=C(CCn1ccc2ccccc21)N1CCC(Nc2cccnn2)CC1` the cytotoxicity at 10 µM was 3.79%.

Compound `Cc1cc2c(cc1C)OC(C(=O)NCCNC(=O)C1CCCC1)C2` (stereo unspecified) has a cytotoxicity at 10 µM of 7.71%.

For `N#Cc1ccnc(N2CCN(CC(O)c3ccc(F)c(F)c3)CC2)c1` (stereo unspecified), the cytotoxicity at 10 µM was 2.8%.

`O=C(Nc1cccc(N2CCN(CC3CC3)CC2)c1)C1CCCO1` (stereo unspecified) showed a cytotoxicity at 10 µM of -1.23%.

With `O=S(=O)(NCCN1CC=CC1)c1cncc(Cl)c1` the cytotoxicity at 10 µM was -2.42%.

For `Cn1cnn(Cc2ccccc2F)c1=O`, the cytotoxicity at 10 µM was -3.09%.

Compound `CCC(Nc1ccc(Oc2ccccc2OC)cc1)C(N)=O` (stereo unspecified) has a cytotoxicity at 10 µM of 1.77%.

`NC(=O)C1CN(C(=O)NCC2(c3ccc(F)cc3)CCC2)CCO1` (stereo unspecified) gave a cytotoxicity at 10 µM of -5.07%.

Compound `CCc1nsc(N2CCN(Cc3ccno3)CC2)n1` has a cytotoxicity at 10 µM of -8.95%.

In the case of `O=C(CCc1nccs1)N1CCC(C(=O)O)(c2ccccc2)CC1`, the cytotoxicity at 10 µM was 1.75%.

With `CC(CS(C)(=O)=O)N(C(=O)CCc1cccc(F)c1)C1CC1` (stereo unspecified) the cytotoxicity at 10 µM was -6.77%.

`C1CC1c1nsc(N2CCN(C3CC3)CC2)n1` showed a cytotoxicity at 10 µM of -16.4%.

`O=C(C1CC(F)(F)C1)N1C[C@@H]2CN(Cc3ccoc3)CCO[C@@H]2C1` showed a cytotoxicity at 10 µM of 7.81%.

In the case of `Cn1ccnc1SCCNC(=O)CC1CCc2ccccc21` (stereo unspecified), the cytotoxicity at 10 µM was -3.05%.

Compound `O=C1O[C@@H]2CN(Cc3cccc(O)c3)C[C@@H]2N1CCCN1CCOCC1` has a cytotoxicity at 10 µM of 0.476%.

`CN(C)C1(CNc2nccc(-c3cnn(C)c3)n2)CCSC1` (stereo unspecified) gave a cytotoxicity at 10 µM of -126%.

For `Cc1cnc(C(=O)N2CCCC(Cn3cc(CC(C)C)nn3)C2)cn1` (stereo unspecified), the cytotoxicity at 10 µM was 1.33%.

For `CCS(=O)(=O)N1CCC(c2nccn2Cc2ccncc2)CC1`, the cytotoxicity at 10 µM was -4%.

Compound `CCCc1nnc(NC2CCN(C3CCOCC3)CC2)o1` has a cytotoxicity at 10 µM of -4.92%.

With `CCN1CC2(CCC1=O)CCN(Cc1cscn1)CC2` the cytotoxicity at 10 µM was 2.48%.

`CCc1cc(CN(C)C(=O)c2cc(=O)[nH]c(=O)[nH]2)on1` gave a cytotoxicity at 10 µM of 8.71%.

Compound `CCOCc1nc2c(c(N3CC=CC3)n1)CCN(C1CCOCC1)CC2` has a cytotoxicity at 10 µM of -25.2%.

Compound `COc1cc(-c2nc3c([nH]2)CCCNC3=O)cc(OC)c1OC` has a cytotoxicity at 10 µM of 9.62%.

Compound `CCCOCC1CCN(C(=O)c2cnc(-c3csc(C)n3)nc2O)C1` (stereo unspecified) has a cytotoxicity at 10 µM of 5.25%.

Compound `CCCc1n[nH]cc1C(=O)N1CCCC(c2nccn2CC2CC2)C1` (stereo unspecified) has a cytotoxicity at 10 µM of 1.1%.

For `COc1cnc(N2C[C@@H](CN3CCOCC3)[C@@H](CO)C2)nc1`, the cytotoxicity at 10 µM was -9.25%.

With `Oc1cc(CCC2CCCCN2)cc(-c2ccncc2)c1` (stereo unspecified) the cytotoxicity at 10 µM was -12.7%.

In the case of `CN(CCO)C(=O)c1coc(CN2CCN(c3ccccc3F)CC2)n1`, the cytotoxicity at 10 µM was 15.7%.

For `Cc1nc(C)n(CC2CCCN2Cc2ncc(-c3ccccc3)o2)n1` (stereo unspecified), the cytotoxicity at 10 µM was -4.92%.

Compound `O=C(NCCNc1ncccn1)c1ccc(Br)cc1` has a cytotoxicity at 10 µM of -0.628%.

`Cc1ccc(C(O)CNC(=O)NCc2csc(C)n2)cc1` (stereo unspecified) gave a cytotoxicity at 10 µM of -5.13%.

For `CCc1[nH]ncc1C(=O)N1CCCN(Cc2nccn2C(C)C)CC1`, the cytotoxicity at 10 µM was -8.92%.

Compound `CC(C)CNC(=O)NC(=O)C(C)Nc1cccc(CN2CCOC2=O)c1` (stereo unspecified) has a cytotoxicity at 10 µM of -3.37%.

In the case of `COCC(c1cccc(C(F)(F)F)c1)N(C)C(=O)c1cccnc1` (stereo unspecified), the cytotoxicity at 10 µM was -5.28%.

`CCC1CN(Cc2cccc(C(=O)N(C)C)c2)CCN1CCOC` (stereo unspecified) gave a cytotoxicity at 10 µM of -2.99%.

`Cc1nn(C)c(C)c1CC(=O)NCc1ccnc(N2CCOCC2)c1` showed a cytotoxicity at 10 µM of -14.7%.

`CC(C)c1nc2n(n1)CC(NCc1ncc(C(C)(C)C)o1)CC2` (stereo unspecified) showed a cytotoxicity at 10 µM of -17.8%.

Compound `Cc1ccccc1-c1noc(CN2CC(n3cccn3)C2)n1` has a cytotoxicity at 10 µM of -4.21%.

`Cn1cnnc1C1CCCN(C(=O)NCc2ccccc2)C1` (stereo unspecified) showed a cytotoxicity at 10 µM of -14%.

Work on `O=C(Nc1ccccn1)c1cncc(C2CCNCC2)n1` yielded a cytotoxicity at 10 µM of -0.0757%.

`CN(C)CCOCc1nnc2n1CCN(Cc1cccs1)CC2` gave a cytotoxicity at 10 µM of 9.03%.

In the case of `c1nc2n(c1CN1CCCCC1)CCN(C1CCOC1)CC2` (stereo unspecified), the cytotoxicity at 10 µM was -152%.

With `Cc1ccc(CN2CCc3ncnc(OC(C)C)c3CC2)s1` the cytotoxicity at 10 µM was 22.8%.

`Cc1nnc(N2C[C@H](OCC3CCCC3)[C@H]3OCCC[C@H]32)s1` showed a cytotoxicity at 10 µM of 5.16%.

Work on `O=C1COC2(CCN(C(=O)c3ccoc3)CC2)CN1Cc1ccccn1` yielded a cytotoxicity at 10 µM of -1.11%.

With `c1cc(CN2CCO[C@H]3[C@H](OCC4CCOCC4)CC[C@@H]32)co1` the cytotoxicity at 10 µM was -117%.

With `O=C(c1ccc[nH]1)N1CCO[C@]2(CCC[C@@H]2COc2cccnc2)C1` the cytotoxicity at 10 µM was 9.46%.

For `CS(=O)(=O)N1C[C@H]2CC[C@@H](C1)N(C(=O)CCc1ccsc1)C2`, the cytotoxicity at 10 µM was 14.3%.

Compound `COC1C[C@@H]2CN(C(=O)Cc3ccc(C)s3)C[C@@H]2C1` (stereo partly specified) has a cytotoxicity at 10 µM of 3.53%.

For `CC(C)=CCN1C[C@@H]2CC[C@H]1CN(C(=O)Cn1c(C)cc(C)nc1=O)C2`, the cytotoxicity at 10 µM was -4.36%.
